The source of these data is ChEMBL document CHEMBL1140039, “Aglycone exploration of C-arylglucoside inhibitors of renal sodium-dependent glucose transporter SGLT2” (Bioorg Med Chem Lett, 2008).

For one data set, the system named is Liver microsomes. In words: Metabolic stability in Sprague-Dawley rat liver microsomes at 10 uM. (In general: Microsomes from liver hold many membrane-bound enzymes, among them those of drug oxidation.)
A further data set deals with Rattus norvegicus. The data set is described as follows: Effect on glucose concentration in Sprague-Dawley rat urine at 1 mg/kg, iv. Format: ADME, organism-based. The settings on record: in vivo. Further details: dose 1 mg/kg, route intravenous. In short, it runs like this:
(§1)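 Fasted male rats or mice were anesthetized with i.p. ketamine:xylazine (.001 mL/g), and the bladder was cannulated via an abdominal incision. Drug was given intravenously. Urine was collected over 60 min in 10-min intervals and assayed for glucose concentration.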

The next data set has as its system Mus musculus. In words: Effect on glucose concentration in Swiss Webster mouse urine at 0.3 mg/kg, iv. The class given is ADME, organism-based. Also noted: dose 0.3 mg/kg, route intravenous. To be noted: in vivo. An outline of the steps:
as §1

Data set [1] concerns the target T1, Sodium/glucose cotransporter 2 (Homo sapiens, UniProt P31639).
T1 sequence (P31639 whole entry): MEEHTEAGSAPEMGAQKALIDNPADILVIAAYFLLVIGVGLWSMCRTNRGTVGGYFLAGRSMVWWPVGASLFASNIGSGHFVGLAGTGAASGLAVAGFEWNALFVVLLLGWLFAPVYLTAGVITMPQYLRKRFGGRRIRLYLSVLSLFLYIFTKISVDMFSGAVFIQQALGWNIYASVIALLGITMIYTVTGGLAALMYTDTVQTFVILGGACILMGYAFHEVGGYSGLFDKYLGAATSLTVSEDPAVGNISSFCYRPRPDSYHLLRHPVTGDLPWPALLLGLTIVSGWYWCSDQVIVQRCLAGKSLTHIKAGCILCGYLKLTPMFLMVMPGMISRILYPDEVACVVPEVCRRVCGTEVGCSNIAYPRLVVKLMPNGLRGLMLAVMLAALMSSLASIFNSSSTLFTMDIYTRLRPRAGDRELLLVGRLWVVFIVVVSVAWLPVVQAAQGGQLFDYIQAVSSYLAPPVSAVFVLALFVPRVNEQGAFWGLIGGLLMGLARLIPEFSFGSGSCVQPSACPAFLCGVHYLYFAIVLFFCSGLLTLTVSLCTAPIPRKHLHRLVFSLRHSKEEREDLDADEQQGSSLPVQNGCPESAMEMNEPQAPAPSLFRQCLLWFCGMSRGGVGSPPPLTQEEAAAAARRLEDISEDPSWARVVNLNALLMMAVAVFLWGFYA
In words: Inhibition of human SGLT2 expressed in Xenopus oocyte assessed as [14C]alpha-methyl glucopyranoside uptake.

The species named for the next data set is Homo sapiens. In words: Selectivity for human SGLT2 over human SGLT1 expressed in Xenopus oocyte.

The structures appear in SMILES notation.

As for `Cc1ccc(Cc2cccc([C@@H]3O[C@H](CO)[C@@H](O)[C@H](O)[C@H]3O)c2)cc1`, in the data set on Liver microsomes, the Stability entry is reported as “Stable”. Besides, the urinary glucose was found to be 230 mg/dL in the data set on Rattus norvegicus and 600 mg/dL in the data set with Mus musculus.
A word on the EC50: it is the concentration needed to bring the measured effect to its halfway point. Turning to `Cc1cc(O)c(C(=O)CCc2ccc3occc3c2)c(O[C@@H]2O[C@H](CO)[C@@H](O)[C@H](O)[C@H]2O)c1`, the EC50 in data set [1] came to 50 nM. Also, the Selectivity ratio in the data set listed under Homo sapiens turned out to be 4.
